# Bioassay records from PubChem BioAssay.
# Env fusion inh: blocks HIV Env-driven cell-cell fusion; AID 651610; HeLa-JRFL Env/CEM21 cell fusion, luciferase; 1.1% of 360,000 active; inhibition, % at 12.3 µM;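 active = mean replicate inhibition score of at least 50 and every replicate individually at or above 50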;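 note: 0% = plate neutral controls and 100% = maraviroc near 300 nM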
# PAX8 reporter: inhibitors of PAX8 transcriptional activity in RMG-I cells; RMG-I TPO-luciferase reporter, SteadyGlo, 24 h; inhibition, % at 12.6 µM; 1.2% of 360,000 active; AID 652154;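 active = mean replicate inhibition at least 60% with every replicate also reaching 60%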;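 note: luciferase light reporting Pax8 driven TPO promoter activity; plate controls were median of neutral control wells for no effect and mitoxantrone controls for full effect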
# PfHsp90 yeast 2: growth inhibition of yeast expressing Plasmodium Hsp90. 0.32% of 310,000 active. AID 504621. S. cerevisiae expressing PfHsp90, BacTiter-Glo ATP, 48 h; yeast lacking PDR1 and PDR3 efflux regulators. inhibition, % at 9.4 µM;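 active = every replicate shows inhibition above about 80%, whatever the replicate mean, limit read from the data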;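 note: 0% = DMSO neutral controls and 100% = 20 µM radicicol positive controls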
# Arr AP2 block: inhibitors of human beta-arrestin and AP2 interaction; AID 504490; inhibition, % at 10 µM; 0.31% of 340,000 active; FITC-arrestin peptide / GST-AP2 beads, flow cytometry; AP2 beta2 appendage carries R879A mutation;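 active = inhibition above a set limit, near 3 SD of compounds lacking own fluorescence, cut at about 54% in these data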;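 note: plate controls were DMSO wells for no effect and 5 µM unlabelled arrestin peptide for full effect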
#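 Material – AP2 appendage R879A on GSH beads · Buffer or medium – PBS with 0.05% Tween 20 and 0.1% BSA · Probe or stimulus – fluorescein-tagged arrestin peptide at 50 nM final · Incubation – compound with beads 12 min RT, then probe 1 h RT · Detection – high-throughput flow cytometry of beads, ex 488, em 535 nm · Evaluation – percent response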
# Glyco luc inh: blocks N-linked glycosylation in D54 reporter cells | 0.23% of 360,000 active | reporter increase, % at 12.5 µM | D54 ERlucT glycosylation luciferase reporter, 24 h; percent of 100 nM tunicamycin response;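 active = mean luciferase reporter signal, scaled so untreated is 0 and the glycosylation-blocking control 100, at or above a set limit in every replicate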;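 note: luciferase carries N-glycosylation sites so blocking glycosylation raises the light; 0% = median of neutral control wells and 100% = median of 100 nM tunicamycin wells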
# Rtt109 HAT inh: inhibitors of Candida albicans Rtt109/Vps75 histone acetyltransferase; 0.16% of 330,000 active; purified Rtt109/Vps75, ThioGlo CoA-SH fluorescence, 4 h; inhibition, % at 34.9 µM; AID 540336;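 active = inhibition of at least 50% in every replicate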
# Target sequence (Q5AAJ8 whole entry, looked up): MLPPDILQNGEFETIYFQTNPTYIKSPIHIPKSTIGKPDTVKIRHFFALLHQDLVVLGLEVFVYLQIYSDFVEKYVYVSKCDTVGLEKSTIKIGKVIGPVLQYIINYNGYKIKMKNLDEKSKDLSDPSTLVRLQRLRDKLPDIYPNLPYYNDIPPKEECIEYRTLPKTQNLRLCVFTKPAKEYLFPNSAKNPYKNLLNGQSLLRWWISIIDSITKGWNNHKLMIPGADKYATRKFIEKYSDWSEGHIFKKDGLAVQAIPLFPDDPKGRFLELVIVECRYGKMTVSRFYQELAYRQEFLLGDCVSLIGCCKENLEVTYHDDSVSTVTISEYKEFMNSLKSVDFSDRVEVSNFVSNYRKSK
# Numbers without * were called inactive; / = no result given; ! = not confirmed by another sample; [ ] = another dose, or the depositor's remark. Only some compounds are listed: those with a hit (about 2.3% of all), similar ones and a draw of the others.
SMILES,Env fusion inh,PAX8 reporter,PfHsp90 yeast 2,Arr AP2 block,Glyco luc inh,Rtt109 HAT inh
C[C@@H]1CN([C@H](C)CO)S(=O)(=O)c2ccc(C#CC3CCCC3)cc2O[C@@H]1CN(C)C(=O)Nc1cc(F)ccc1F,-20[16.7 µM],70*,/,/,/,/
Oc1ccc(CNc2ccccc2F)c2cccnc12,114*!,87*,7,5,0,3
O=C(OCC(=O)N1CCN(C(=O)c2ccco2)CC1)c1cccc(S(=O)(=O)N2CCc3ccccc32)c1,-44,101*,-14,-1,-2,2
C[C@H]1CN([C@@H](C)CO)C(=O)Cc2cc(NC(=O)Nc3ccc(F)cc3)ccc2O[C@@H]1CN(C)Cc1ccc(Cl)c(Cl)c1,-4[16.7 µM],0,/,/,/,/
COc1cc(-c2cc3nc(NCCc4ccncc4)ccn3n2)cc(OC)c1OC,15,-6,/,/,28*,/
COc1cccc(-c2nc(N3CCN(C)CC3)c3ccccc3n2)c1O,-62,-55,9,49,129*,15
C[C@H](CO)N1C[C@H](C)[C@@H](CN(C)CC2CCCCC2)Oc2ccc(NC(=O)Nc3ccc4c(c3)OCO4)cc2CC1=O,25[16.7 µM],90*,/,/,/,/
COc1ccc(NC(=O)Nc2ccc3c(c2)C(=O)N([C@@H](C)CO)C[C@@H](C)[C@@H](CN(C)C(=O)CCC(F)(F)F)OCCCC[C@H](C)O3)cc1,15[16.7 µM],-14,/,/,/,/
CCN1[C@@H]2Cn3c(cccc3=O)[C@H]1[C@@H](C(=O)NC1Cc3ccccc3C1)[C@@H]2CO,/,-9,/,/,/,/
N#C[C@H]1[C@@H](c2ccccc2)[C@@H](CO)N1C(=O)Cc1ccccc1,-4[16.7 µM],10,/,/,/,/
COc1ccc([C@@H]2[C@@H]3C(=O)N(C(C)(C)C)C(=O)[C@@H]3[C@]3(Cc4ccccc4)C(=O)N(c4ccccc4)C(=O)N23)cc1,4,-8,1,-4,1,12
O=C(C[C@@H]1C[C@H]2c3cc(NC(=O)Nc4ccc(C(F)(F)F)cc4)ccc3O[C@H]2[C@H](CO)O1)NCCc1ccccc1,-7[16.7 µM],100*,/,/,/,/
CCCCC(=O)NC(c1ccc(N(CC)CC)cc1)c1ccc2cccnc2c1O (stereo not drawn),-265,93*,72,13,-12,-4
Cc1ccc(N2C(=O)C3C4C=CC(CNC(=S)N5CCN(c6ccccc6)CC5)(O4)C3C2=O)cc1 (stereo not drawn),9,0,104*,-8,-4,1
COc1ccc(CC(=O)N(C)Cc2ccc(C(C)(C)C)cc2)cc1S(=O)(=O)N1CCOCC1,18,8,-32,0,-3,5
CCCCn1c(=O)[nH]c(=O)c2c1nc(Cn1ncc(Cl)c(Cl)c1=O)n2CCC,-112,97*,0,36,-7,5
CCCCCc1cc(=O)oc2c(C(CCN3CCCCC3)c3cc(OC)c(OC)c(OC)c3)c(OC)cc(OC)c12 (stereo not drawn),-10,79*,5,-3,4,18
C[C@H](CO)N1C[C@H](C)[C@@H](CN(C)C(=O)C2CC2)Oc2cc(-c3ccccc3)ccc2S1(=O)=O,1[16.7 µM],/,/,/,/,/
COc1ccc(NC(=O)N2CCN(c3nc(-c4cccc(OC)c4)cs3)CC2)cc1,63*,/,-9,-8,-5,1
Cc1cc(/C=N/n2cnnc2)c(C)n1-c1ccc(OCc2ccc(Cl)cc2Cl)cc1,/,/,-1,27,-2,-6
C[C@H](CO)N1C[C@H](C)[C@H](CN(C)C(=O)Nc2ccc(C(F)(F)F)cc2)OCCCC[C@H](C)Oc2ccc(NS(=O)(=O)c3cccs3)cc2C1=O,17[16.7 µM],66*,/,/,/,/
Cc1cc(C)n(-c2ccc3cccc(NS(C)(=O)=O)c3n2)n1,60*,/,5,18,-8,-5
C[C@@H]1CN([C@@H](C)CO)C(=O)Cc2cc(NC(=O)Nc3ccccc3)ccc2O[C@H]1CN(C)Cc1ccc(-c2ccccc2)cc1,23[16.7 µM],68*,/,/,/,/
C[C@H]1CCCCO[C@@H](CN(C)S(=O)(=O)c2cccs2)[C@@H](C)CN([C@@H](C)CO)C(=O)c2cc(NC(=O)NC3CCCCC3)ccc2O1,40[16.7 µM],97*,/,/,/,/
Clc1ccc(OCCOCCNCc2ccccc2)cc1Cl,55*,0,-1,15,2,-3
SMILES,Env fusion inh,PAX8 reporter,PfHsp90 yeast 2,Arr AP2 block,Glyco luc inh,Rtt109 HAT inh
COc1cccc(NC(=O)N[C@@H]2C=C[C@H](CC(=O)Nc3ccccc3)O[C@H]2CO)c1,-15[16.7 µM],0,/,/,/,/
Cc1cc(C2=NNC(=NC3CC3)SC2)c(C)n1-c1ccccc1F,56*,102*,22,7,-20,5
CC[C@@]1(O)C(=O)OCc2c1cc1n(c2=O)Cc2cc3c(N)cccc3nc2-1,68*,99*,28,36,-14,0
Cc1ccc(-c2ccc(=O)[nH]n2)cc1,56*,/,/,-7,3,0
O=C(C[C@@H]1C=C[C@H](NC(=O)Nc2ccc(C(F)(F)F)cc2)[C@H](CO)O1)NCCN1CCCC1,-13[16.7 µM],75*,/,/,/,/
CCC(=O)N[C@@H]1C=C[C@H](CC(=O)NCCN2CCCCC2)O[C@@H]1CO,-13[16.7 µM],-5,/,/,/,/
COc1ccc2nc(C)cc(N/N=C/c3cccc(OC)c3O)c2c1,-6,95*,15,7,-12,0
COc1ccccc1C#Cc1ccc2c(c1)O[C@@H](CN(C)Cc1cccnc1)[C@H](C)CN([C@@H](C)CO)S2(=O)=O,/,68*,/,/,/,/
OCCCNc1c2ccccc2nc2ccccc12,-1,33,5,3,36*,4
O=C([C@H]1[C@H](CO)[C@H]2Cn3c(ccc(C4=CCCCC4)c3=O)[C@@H]1N2Cc1nccs1)N1CCOCC1,/,-1,/,/,/,/
O=C(O)C[C@H]1C[C@H]2c3cc(NC(=O)NC4CCCC4)ccc3O[C@H]2[C@H](CO)O1,21[16.7 µM],-3,/,/,/,/
COc1ccc(S(=O)(=O)Nc2ccc3c(c2)CC(=O)N([C@H](C)CO)C[C@H](C)[C@@H](CN(C)S(=O)(=O)c2ccccc2)O3)cc1,1[16.7 µM],-4,/,/,/,/
OCCOCCN1CCN(C2=Nc3ccccc3Sc3ccccc32)CC1,-4,0,5,5,-3,18
COc1ccccc1NC(=O)N(C)C[C@@H]1Oc2ncc(C#CCN(C)C)cc2C(=O)N([C@H](C)CO)C[C@@H]1C,-8[16.7 µM],/,/,/,/,/
